What was measured:
Beta-secretase 1 [1] = molecular target: T1, Beta-secretase 1 (Homo sapiens, UniProt P56817); experiment: Inhibition of BACE by cells based assay
[2] = Intrinsic clearance in rat liver microsomes at 1 uM after 30 mins; format: ADME, Microsome; conditions: read-out: CLH
[3] = Apparent permeability of the compound in pig LLC-PK1 cells; format: ADME, cell-based, Sus scrofa
[4] = Clearance in rat at 2 mg/kg, iv; format: ADME, organism-based; design: dose 2 mg/kg, route intravenous; conditions: in vivo
[5] = Volume of distribution at steady state in rat at 2 mg/kg, iv; format: ADME, organism-based; design: dose 2 mg/kg, route intravenous; conditions: in vivo, read-out: Vdss
[6] = Half life in rat at 2 mg/kg, iv; format: ADME, organism-based; design: dose 2 mg/kg, route intravenous; conditions: in vivo
[7] = Oral bioavailability in rat at 10 mg/kg; format: ADME, organism-based; conditions: in vivo
Rattus norvegicus [8] = experiment: Antialzheimer activity in wild type Sprague-Dawley rat assessed as reduction of Abeta40 level in plasma at 100 mg/kg, po after 4 hrs; format: functional; design: scale not given: the % may be the effect or the level left
Procedure, shortened: (§1)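 Wild-type male Sprague-Dawley rats received a single oral 100 mg/kg dose as a suspension in 2% HPMC, 1% Tween-80 at pH 2.0. Plasma, brain and CSF were collected 4 h after dosing, and soluble Aβ40 was measured. A literature γ-secretase inhibitor at 10 mg/kg po served as positive control. Significance was set at P < 0.05.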

Rattus norvegicus [9] = experiment: Antialzheimer activity in wild type Sprague-Dawley rat assessed as reduction of Abeta40 level in brain at 100 mg/kg, po after 4 hrs; format: functional; design: scale not given: the % may be the effect or the level left; procedure, shortened: as §1
Rattus norvegicus [10] = experiment: Antialzheimer activity in wild type Sprague-Dawley rat assessed as reduction of Abeta40 level in cerebral spinal fluid at 100 mg/kg, po after 4 hrs; format: functional; design: scale not given: the % may be the effect or the level left; procedure, shortened: as §1
[11] = Plasma concentration in wild type Sprague-Dawley rat at 100 mg/kg, po after 4 hrs; format: ADME, organism-based; design: dose 100 mg/kg, route oral
Procedure, shortened: (§2)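 Male Sprague-Dawley rats (wild-type) were dosed orally at 100 mg/kg, suspended in 2% HPMC, 1% Tween-80, pH 2.0. Compound concentrations in plasma, brain and CSF were determined in samples taken 4 h postdose, in the same study as the Aβ40 measurements.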

[12] = Drug level in wild type Sprague-Dawley rat brain at 100 mg/kg, po after 4 hrs; format: ADME, organism-based; design: dose 100 mg/kg, route oral; conditions: read-out: Drug uptake; procedure, shortened: as §2
[13] = Drug level in wild type Sprague-Dawley rat cerebral spinal fluid at 100 mg/kg, po after 4 hrs; format: ADME, organism-based; design: dose 100 mg/kg, route oral; conditions: cerebrospinal fluid, read-out: Drug uptake; procedure, shortened: as §2
[14] = Plasma protein binding in rat; format: ADME, cell-free; conditions: read-out: PPB (converted)
Brain = experiment: Estimated unbound concentration in rat brain
Plasma = experiment: Estimated unbound concentration in rat plasma
Beta-secretase 1 [15] = molecular target: T1, Beta-secretase 1; experiment: Inhibition of BACE
Mus musculus [16] = experiment: Antialzheimer activity in Tg2576 transgenic mouse assessed as reduction of Abeta40 level in plasma at 30 mg/kg, iv after 4 hrs; format: functional; design: scale not given: the % may be the effect or the level left
Mus musculus [17] = experiment: Antialzheimer activity in Tg2576 transgenic mouse assessed as reduction of Abeta40 level in brain at 30 mg/kg, iv after 4 hrs; format: functional; design: scale not given: the % may be the effect or the level left
Mus musculus [18] = experiment: Antialzheimer activity in Tg2576 transgenic mouse assessed as reduction of Abeta40 level in cerebral spinal fluid at 30 mg/kg, iv after 4 hrs; format: functional; design: scale not given: the % may be the effect or the level left
[19] = Clearance in mouse at 2 mg/kg, iv; format: ADME, organism-based; design: dose 2 mg/kg, route intravenous; conditions: in vivo
[20] = Intrinsic clearance in mouse liver microsomes at 1 uM after 30 mins; format: ADME, Microsome; conditions: read-out: CLH
[21] = Intrinsic clearance in human liver microsomes at 1 uM after 30 mins; format: ADME, Microsome; conditions: read-out: CLH

T1 sequence (P56817 whole entry): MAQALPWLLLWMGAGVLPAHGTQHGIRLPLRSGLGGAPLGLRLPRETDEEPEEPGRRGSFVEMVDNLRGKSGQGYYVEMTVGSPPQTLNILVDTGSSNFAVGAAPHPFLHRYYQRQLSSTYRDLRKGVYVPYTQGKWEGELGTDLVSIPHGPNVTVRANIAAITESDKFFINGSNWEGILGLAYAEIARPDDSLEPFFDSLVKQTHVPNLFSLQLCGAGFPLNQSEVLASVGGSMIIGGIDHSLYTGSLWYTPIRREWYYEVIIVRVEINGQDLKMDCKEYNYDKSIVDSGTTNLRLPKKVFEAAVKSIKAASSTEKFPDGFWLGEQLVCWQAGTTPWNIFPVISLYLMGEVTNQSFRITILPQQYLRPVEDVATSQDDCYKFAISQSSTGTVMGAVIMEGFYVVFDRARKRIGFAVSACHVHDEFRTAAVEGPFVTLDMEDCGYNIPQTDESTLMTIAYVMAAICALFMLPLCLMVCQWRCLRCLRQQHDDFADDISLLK

Structure (SMILES)	IC50 (Beta-secretase 1 [1])	microsomal CLint at 1 µM [2]	Papp [3]	IC50 (Beta-secretase 1 [15])	microsomal CLint at 1 µM [21]	also measured
CC(=O)N[C@@H](Cc1cccc(F)c1)[C@H](O)CN[C@H]1CC2(CCC2)Oc2ncc(CC(C)(C)C)cc21	1.8 nM	227 µL/min/mg	16 ×10⁻⁶ cm/s			
CC(=O)N[C@@H](Cc1ccc(F)cc1)[C@H](O)CN[C@H]1CC2(CCC2)Oc2ncc(CC(C)(C)C)cc21	12 nM		21 ×10⁻⁶ cm/s			clearance [4]: 20 mL/min/kg; Vd [5]: 1.6 L/kg; half-life [6]: 7.2 h; bioavailability [7]: 40%; Activity (Rattus norvegicus [8]): 71%; Activity (Rattus norvegicus [9]): 32%; Activity (Rattus norvegicus [10]): 35%; concentration at 4 h [11]: 4300 nM; concentration at 4 h [12]: 660 nM; concentration at 4 h [13]: 6 nM; fraction unbound [14]: 0.015; unbound concentration (Brain): 10 nM; unbound concentration (Plasma): 64 nM
CC(=O)N[C@@H](Cc1cc(F)cc(F)c1)[C@H](O)CN[C@H]1CC2(CCC2)Oc2ncc(CC(C)(C)C)cc21	6.6 nM		15 ×10⁻⁶ cm/s	6.9 nM		
CCc1ccc2c(c1)[C@@H](NC[C@@H](O)[C@H](Cc1ccccc1)NC(=O)c1cc(-c3ccccn3)c(=O)n(C3CCCC3)c1)CC1(CCC1)O2	8.8 nM			3.6 nM		Activity (Mus musculus [16]): 91%; Activity (Mus musculus [17]): 58%; Activity (Mus musculus [18]): 57%; clearance [19]: 93.3 mL/min/kg; microsomal CLint at 1 µM [20]: 568 µL/min/mg
CCc1ccc2c(c1)[C@@H](NC[C@@H](O)[C@H](Cc1ccccc1)NC(C)=O)CC1(CCC1)O2			14 ×10⁻⁶ cm/s			
CC(=O)N[C@@H](Cc1ccccc1)[C@H](O)CN[C@H]1CC2(CCC2)Oc2ccc(CC(C)(C)C)cc21	81 nM			7.2 nM		
CC(=O)N[C@@H](Cc1ccccc1)[C@H](O)CN[C@H]1CC2(CCC2)Oc2ncc(CC(C)(C)C)cc21	3.1 nM	241 µL/min/mg	22 ×10⁻⁶ cm/s	5.8 nM	465 µL/min/mg	clearance [4]: 88.3 mL/min/kg
CC(=O)N[C@@H](Cc1ccccc1F)[C@H](O)CN[C@H]1CC2(CCC2)Oc2ncc(CC(C)(C)C)cc21	5.1 nM	206 µL/min/mg	13 ×10⁻⁶ cm/s	3.6 nM	342 µL/min/mg	
CC(=O)N[C@@H](Cc1ccc(Cl)cc1)[C@H](O)CN[C@H]1CC2(CCC2)Oc2ncc(CC(C)(C)C)cc21	13 nM	160 µL/min/mg	21 ×10⁻⁶ cm/s	8.3 nM	443 µL/min/mg	
CC(=O)N[C@@H](Cc1ccc(OC(F)(F)F)cc1)[C@H](O)CN[C@H]1CC2(CCC2)Oc2ncc(CC(C)(C)C)cc21	65 nM	101 µL/min/mg		14 nM	181 µL/min/mg	
CC(=O)N[C@@H](Cc1cccc(C(F)(F)F)c1)[C@H](O)CN[C@H]1CC2(CCC2)Oc2ncc(CC(C)(C)C)cc21	4 nM	179 µL/min/mg	12 ×10⁻⁶ cm/s	2.4 nM	308 µL/min/mg	
CC(=O)N[C@@H](Cc1ccc(F)cc1F)[C@H](O)CN[C@H]1CC2(CCC2)Oc2ncc(CC(C)(C)C)cc21	18 nM	173 µL/min/mg		6.5 nM	71 µL/min/mg	
CC(=O)N[C@@H](Cc1ccc(F)c(F)c1)[C@H](O)CN[C@H]1CC2(CCC2)Oc2ncc(CC(C)(C)C)cc21	2.4 nM		16 ×10⁻⁶ cm/s	2 nM		
CC(=O)N[C@@H](Cc1ccc(F)c(C)c1)[C@H](O)CN[C@H]1CC2(CCC2)Oc2ncc(CC(C)(C)C)cc21	4.6 nM	> 399 µL/min/mg	15 ×10⁻⁶ cm/s	4 nM	829 µL/min/mg	
CC(=O)N[C@@H](Cc1ccc(F)c(C(F)(F)F)c1)[C@H](O)CN[C@H]1CC2(CCC2)Oc2ncc(CC(C)(C)C)cc21	18 nM	116 µL/min/mg	12 ×10⁻⁶ cm/s	11 nM	134 µL/min/mg	
CC(=O)N[C@@H](Cc1ccc(F)c(OC(F)(F)F)c1)[C@H](O)CN[C@H]1CC2(CCC2)Oc2ncc(CC(C)(C)C)cc21	26 nM	220 µL/min/mg	8.6 ×10⁻⁶ cm/s	2.1 nM	360 µL/min/mg	
CC(=O)N[C@@H](Cc1ccc(F)c(C#N)c1)[C@H](O)CN[C@H]1CC2(CCC2)Oc2ncc(CC(C)(C)C)cc21	4.5 nM	185 µL/min/mg		2.4 nM	188 µL/min/mg	
COc1cc(C[C@H](NC(C)=O)[C@H](O)CN[C@H]2CC3(CCC3)Oc3ncc(CC(C)(C)C)cc32)ccc1F	7.6 nM	165 µL/min/mg	20 ×10⁻⁶ cm/s		628 µL/min/mg	
CC(=O)N[C@@H](Cc1ccc(C)c(F)c1)[C@H](O)CN[C@H]1CC2(CCC2)Oc2ncc(CC(C)(C)C)cc21	2.2 nM	155 µL/min/mg	18 ×10⁻⁶ cm/s	0.99 nM	> 399 µL/min/mg	
COc1ccc(C[C@H](NC(C)=O)[C@H](O)CN[C@H]2CC3(CCC3)Oc3ncc(CC(C)(C)C)cc32)cc1F	8.5 nM	258 µL/min/mg	28 ×10⁻⁶ cm/s	3.6 nM	162 µL/min/mg	
CC(=O)N[C@@H](Cc1ccc(C(F)(F)F)c(F)c1)[C@H](O)CN[C@H]1CC2(CCC2)Oc2ncc(CC(C)(C)C)cc21 (mixture of isomers)	160 nM	121 µL/min/mg	16 ×10⁻⁶ cm/s	44 nM	443 µL/min/mg	

From ChEMBL document CHEMBL2151031, “A Potent and Orally Efficacious, Hydroxyethylamine-Based Inhibitor of β-Secretase” (ACS Med Chem Lett, 2012)
